# Source: PubChem BioAssay (several laboratories)
# A selection: hits, their analogues and other compounds. The true share with any hit is near 3.4%.
# CHT block: inhibits the human high affinity choline transporter | Q9GZV3 | CHT-expressing cells, membrane potential dye, choline response; hits give low values | B-score at 10 µM | 310,000 tested, 0.86% active | AID 488975;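 active = B-score over 3 SD under the library average, and starting fluorescence ratio not unusually high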;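 also: choline stimulus applied at its EC90 after an EC20 pre-addition; B-score computed on integrated fluorescence ratio after choline addition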
# IMP-1 inh-1: blocks Pseudomonas aeruginosa IMP-1 metallo-beta-lactamase | 290,000 tested, 0.45% active | inhibition, % at 5.6 µM | purified IMP-1, nitrocefin hydrolysis, epi-absorbance fluorescence | AID 1556;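 active = inhibition above the mean plus 3 SD of all compounds in the same screening run, cut at about 4.5% in these data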
#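 assay system = purified recombinant IMP-1 metallo-beta-lactamase enzyme | schedule = 15 min preincubation plus 25 min reaction at 25 °C | signal = Epi-absorbance fluorescence, 480 nm excitation, 530 nm emission | read-out basis = percent inhibition from optical density relative to buffer-blank wells | controls = IMP-1 with DMSO as 0%, enzyme-free DMSO as 100%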
# TMEM16A inh: mouse TMEM16A channel inhibition, primary screen; normalized B-score (activity score, 25-100; higher = stronger inhibition) at 10 µM; AID 588511; 310,000 tested, 1.2% active; HEK293 TMEM16A/YFP iodide influx fluorescence, ionomycin;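 active = ratio plate-corrected score three or more library SD toward inhibition, starting fluorescence score within five deviations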;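 also: score derived from kinetic fluorescence span divided by baseline fluorescence per well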
# VIM-2 inhibitor: inhibitors of Pseudomonas aeruginosa VIM-2 metallo-beta-lactamase; 290,000 tested, 0.89% active; AID 1527; purified VIM-2, nitrocefin hydrolysis, epi-absorbance fluorescence; inhibition, % at 5.6 µM;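 active = inhibition above the mean of all tested compounds plus 3 SD, cutoff set per screening run, cut at about 7.5% in these data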;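 also: red hydrolysis product quenches plate fluorescence so inhibitors raise well fluorescence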
# CHT PAM: allosterically activates the human high affinity choline transporter | Q9GZV3 | CHT-expressing cells, membrane potential dye, choline EC20; hits give high values; LV-AA mutant CHT in HEK293 cells | B-score at 10 µM | 310,000 tested, 0.49% active;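 active = initial fluorescence not abnormally high and integrated response B-score, plate-corrected, over 3 SD above library mean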
# TMEM16A act: activates or potentiates the mouse TMEM16A chloride channel | Q8BHY3 | HEK293 TMEM16A/YFP-H148Q/I152L, iodide quench fluorescence; hits give low values | B-score at 10 µM | 340,000 tested, 0.3% active | AID 623877;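 active = fluorescence-ratio B-score plate-corrected deviation score at least 3 library SD below zero, with starting fluorescence score within 5 deviations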;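 also: channel opened by trigger with iodide after compound preincubation; score built on the fluorescence ratio of max minus min over baseline; more negative score means more quench and so TMEM16A activation or potentiation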
# IMP-1 inh-2: IMP-1 inhibition, counter-screen for VIM-2 inhibitors; shares compounds with VIM-2 inhibitor; purified IMP-1, nitrocefin hydrolysis, epi-absorbance fluorescence; AID 1856; 1,300 tested, under 10 active; inhibition, % at 5.6 µM; call rule not given here
# VIM-2 FRET ctr: counter-screen for VIM-2 inhibitors: epi-absorbance artifacts via FRET; shares compounds with VIM-2 inhibitor; purified VIM-2, CCF2 FRET substrate hydrolysis; inhibition, % at 5.6 µM; 1,300 tested, 23% active; AID 1857;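 active = inhibition above the mean of all tested compounds plus 3 SD, cut at about 19% in these data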
# TEM-1 counter: selectivity counter-screen for VIM-2 inhibitors: E. coli TEM-1 inhibitors | AID 1866 | 1,300 tested, 3% active | shares compounds with VIM-2 inhibitor | inhibition, % at 5.6 µM | Purified TEM-1, nitrocefin hydrolysis, epi-absorbance fluorescence;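 active = inhibition above that campaign's mean inhibition plus 3 SD, cut at about 0.46% in these data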
# Target sequence (P62593 whole entry, looked up): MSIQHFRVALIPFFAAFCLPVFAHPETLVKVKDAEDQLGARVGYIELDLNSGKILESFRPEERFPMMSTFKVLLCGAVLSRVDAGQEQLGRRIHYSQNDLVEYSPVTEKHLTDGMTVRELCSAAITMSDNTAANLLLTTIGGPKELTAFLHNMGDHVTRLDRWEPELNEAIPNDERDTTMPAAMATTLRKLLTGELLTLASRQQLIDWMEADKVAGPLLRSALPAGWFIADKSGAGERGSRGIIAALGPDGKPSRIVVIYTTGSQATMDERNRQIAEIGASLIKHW
# VIM-2 confirm 2: confirmation of P. aeruginosa VIM-2 metallo-beta-lactamase inhibitors; shares compounds with VIM-2 inhibitor; purified VIM-2, nitrocefin hydrolysis, epi-absorbance; inhibition, % at 5.6 µM; 1,300 tested, 96% active; AID 2187;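 active = inhibition of the VIM-2 beta-lactamase enzyme above about 11% from the earlier first-round screen, limit read from the data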
# Hits are given with their value; – = inactive; · = not tested or not shown.
SMILES,CHT block,IMP-1 inh-1,TMEM16A inh,VIM-2 inhibitor,CHT PAM,TMEM16A act,IMP-1 inh-2,VIM-2 FRET ctr,TEM-1 counter,VIM-2 confirm 2
Cn1nc(C(=O)OCC(=O)Nc2cc(Cl)ccc2C#N)c2ccccc2c1=O,·,·,·,·,·,–,·,·,·,·
Cc1cccc(N2CCN(C(=O)c3cccc(S(=O)(=O)N4CCOCC4)c3)CC2)c1C,·,·,·,·,·,–,·,·,·,·
COc1ccc(NC(=O)C2CCCN(S(C)(=O)=O)C2)cc1Cl (stereo unspecified),–,–,–,–,–,–,·,·,·,·
N#Cc1c2c(c(NCCCN3CCOCC3)n3c1nc1ccccc13)CCC2,–,–,–,14,–,·,–,–,–,38
CCN1CCN(CCNC(=O)CCc2c(C)c3c(C)nn(-c4ccccc4)c3n(C)c2=O)CC1,–,–,–,19.0,–,–,–,–,–,30.1
Cn1c(C(=O)NCCN2CCc3ccccc3C2)cc2c(=O)n(C)c3ccccc3c21,–,–,–,19.0,–,–,–,–,–,27.6
Cn1cc(-c2ccccc2C(=O)O)c(=O)c2cc(Cl)ccc21,–,–,–,13.2,–,–,–,27.3,–,18.4
Cn1nc(-c2ccc(NCCO)c([N+](=O)[O-])c2)c2ccccc2c1=O,–,–,–,16.0,–,–,–,–,–,44.6
O=Nc1c2nc3ccccc3n(O)c-2c2ccccc12,–,–,–,16,–,–,–,–,–,27
COc1ccc2c(C)cc3n[nH]c(=S)n3c2c1,–,–,–,13,–,–,–,21,–,19
Cc1ccc(-c2csc(=Nc3cccnc3)n2CCCn2ccnc2)cc1C,–,–,25,17.8,–,–,–,–,–,30.4
Cc1cc(OCC(=O)Nc2ccc(CN3CCOCC3)cc2)c2c(C)c(C)c(=O)oc2c1,–,–,–,32.9,–,–,–,–,–,40.3
c1ccc(-c2nc(NCCCn3ccnc3)c3oc4ccccc4c3n2)cc1,–,–,–,19.1,–,–,–,–,–,35.1
CN(C)CCCNc1ccc(-c2n[nH]c(=O)c3ccccc23)cc1[N+](=O)[O-],–,–,–,59.2,–,–,–,–,–,68.5
O=C(COc1ccc2c3c(c(=O)oc2c1)CCC3)Nc1ccc(CN2CCOCC2)cc1,–,–,–,17.6,–,–,–,–,–,26.6
CC(NCc1ccccc1O)c1ccccc1 (stereo unspecified),–,–,–,–,–,–,·,·,·,·
COc1ccc(O)c(C(=O)c2cnn(C(=O)c3ccc(C)cc3)c2)c1,·,·,·,·,·,–,·,·,·,·
CCOC(=O)c1csc(NC(=O)c2ccc(S(=O)(=O)N(C)C)cc2)n1,–,–,–,–,–,–,·,·,·,·
CCCCn1c(-c2nn(C)cc2Cl)n[nH]c1=S,–,–,–,38.7,–,–,–,66.3,–,48.2
Clc1ccccc1-c1nn2c(-c3ccncc3)nnc2s1,–,–,–,22,–,–,–,–,–,55
COc1cccc(OCC(O)CN2CCC(CN3C(=O)c4cccc5cccc(c45)C3=O)CC2)c1 (stereo unspecified),–,–,–,14.1,–,–,–,–,–,22.1
CC(O)CNc1ccc(-c2n[nH]c(=O)c3ccccc23)cc1[N+](=O)[O-] (stereo unspecified),–,–,–,20.0,–,–,–,–,–,34.3
COC(=O)Cc1c(C)c2ccc(OC3CCCCC3=O)c(C)c2oc1=O (stereo unspecified),–,–,–,–,–,–,·,·,·,·
CCN(CC(=O)NCc1ccc(Cl)cc1)C(=O)CCOc1ccc(C)cc1,–,·,–,·,–,–,·,·,·,·
Cc1cc(NCCCOC(C)C)n2c(nc3ccccc32)c1C#N,–,–,–,30,–,–,–,–,–,37
SMILES,CHT block,IMP-1 inh-1,TMEM16A inh,VIM-2 inhibitor,CHT PAM,TMEM16A act,IMP-1 inh-2,VIM-2 FRET ctr,TEM-1 counter,VIM-2 confirm 2
CC12CCCCC1N(O)C(=O)C(=O)N2O (stereo unspecified),–,–,–,20,–,–,–,34,–,19
CC(C)c1cc(N2CCN(C(=O)c3ccco3)CC2)n2c(nc3ccccc32)c1C#N,–,–,–,14.9,–,–,–,–,–,31.9
Cc1coc2c(C)c3oc(=O)c(CCC(=O)NCCCn4ccnc4)c(C)c3cc12,–,–,–,31.2,–,–,–,–,–,36.4
Nc1ccc2cc3[nH]c4cc(N)ccc4c3nc2c1,·,·,·,·,·,–,·,·,·,·
Cc1ccc([N+](=O)[O-])c2cccnc12,–,–,–,–,–,–,·,·,·,·
COCC1CCN(C(=O)CC2C(=O)NCCN2Cc2cccc(Oc3ccccc3)c2)CC1 (stereo unspecified),–,–,–,–,–,–,·,·,·,·
C[C@H](CO)N1C[C@H](C)[C@@H](CN(C)Cc2ccc(-c3ccccc3)cc2)Oc2c(NC(=O)Nc3ccc4c(c3)OCO4)cccc2C1=O,·,·,·,·,·,–,·,·,·,·
COC(=O)c1ccc(NC(=O)c2cc[n+]([O-])cc2)cc1,–,–,–,–,–,–,·,·,·,·
FC(F)(F)c1nc(Oc2ccccc2)c2ccccc2n1,–,–,–,–,–,–,·,·,·,·
COc1ccc(S(=O)(=O)Nc2ccc3c(c2)CC(=O)N([C@@H](C)CO)C[C@H](C)[C@@H](CN(C)S(=O)(=O)c2ccc(F)cc2)O3)cc1,·,·,·,·,·,–,·,·,·,·
COc1ccccc1N1CCN(Cc2cc(Br)c(O)c3ncccc23)CC1,–,–,–,24,–,–,–,–,–,–
O=C(CSc1cn[nH]n1)Nc1ccccc1C(=O)O,–,–,–,20,–,–,–,40,–,23
CCc1nc(NCCCn2ccnc2)c2oc3ccccc3c2n1,–,–,–,67,–,-26,–,–,–,79
CC(C)Cc1ccc(C(C)C(=O)O)cc1 (stereo unspecified),–,–,–,–,–,–,·,·,·,·
COc1ccc(O)c(CN2CCCC(N3CCc4ccccc4C3)C2)c1 (stereo unspecified),–,–,–,–,–,–,·,·,·,·
Cn1cc(Cl)c(-c2n[nH]c(=S)n2-c2ccccc2)n1,–,–,–,14.0,–,–,–,41.5,–,25.3
Cc1ccc2nc3c(cc(C(=O)NC4CCCC4)c(=N)n3CCCn3ccnc3)c(=O)n2c1,–,–,–,28.8,6.4,·,–,–,–,68.3
Cc1cc(NCC2CCCO2)n2c(nc3ccccc32)c1C#N (stereo unspecified),–,–,–,13,–,–,–,–,–,38
